The subject of one series is Oncopeltus Na+/K+-ATPase. Nature of the series: Na+/K+-ATPase inhibition assay, Oncopeltus neural enzyme. Type of series: biochemical, Oncopeltus fasciatus. As to conditions: from Fig. 3. An outline of the steps: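 Neural-tissue enzyme; stocks in 20% DMSO/H₂O (5 mM, or 1 mM for one test compound). Six-point 1/10 dilution series, diluted 1:5 into Tris-buffered ATP, NaCl, KCl, MgCl₂ plus enzyme; 37 °C, 20 min, shaking. Stopped with 10% SDS; Pi by Taussky–Shorr at 700 nm. Background: 10 mM ouabain, no KCl. IC50 from four-parameter logistic mixed model; ratios use monarch enzyme or ouabain IC50s.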

In a further series the target is monarch Na+/K+-ATPase (Danaus plexippus, UniProt K0G7C4). As to conditions: monarch enzyme; cited from earlier work.
Chain of monarch Na+/K+-ATPase (K0G7C4 1-1009): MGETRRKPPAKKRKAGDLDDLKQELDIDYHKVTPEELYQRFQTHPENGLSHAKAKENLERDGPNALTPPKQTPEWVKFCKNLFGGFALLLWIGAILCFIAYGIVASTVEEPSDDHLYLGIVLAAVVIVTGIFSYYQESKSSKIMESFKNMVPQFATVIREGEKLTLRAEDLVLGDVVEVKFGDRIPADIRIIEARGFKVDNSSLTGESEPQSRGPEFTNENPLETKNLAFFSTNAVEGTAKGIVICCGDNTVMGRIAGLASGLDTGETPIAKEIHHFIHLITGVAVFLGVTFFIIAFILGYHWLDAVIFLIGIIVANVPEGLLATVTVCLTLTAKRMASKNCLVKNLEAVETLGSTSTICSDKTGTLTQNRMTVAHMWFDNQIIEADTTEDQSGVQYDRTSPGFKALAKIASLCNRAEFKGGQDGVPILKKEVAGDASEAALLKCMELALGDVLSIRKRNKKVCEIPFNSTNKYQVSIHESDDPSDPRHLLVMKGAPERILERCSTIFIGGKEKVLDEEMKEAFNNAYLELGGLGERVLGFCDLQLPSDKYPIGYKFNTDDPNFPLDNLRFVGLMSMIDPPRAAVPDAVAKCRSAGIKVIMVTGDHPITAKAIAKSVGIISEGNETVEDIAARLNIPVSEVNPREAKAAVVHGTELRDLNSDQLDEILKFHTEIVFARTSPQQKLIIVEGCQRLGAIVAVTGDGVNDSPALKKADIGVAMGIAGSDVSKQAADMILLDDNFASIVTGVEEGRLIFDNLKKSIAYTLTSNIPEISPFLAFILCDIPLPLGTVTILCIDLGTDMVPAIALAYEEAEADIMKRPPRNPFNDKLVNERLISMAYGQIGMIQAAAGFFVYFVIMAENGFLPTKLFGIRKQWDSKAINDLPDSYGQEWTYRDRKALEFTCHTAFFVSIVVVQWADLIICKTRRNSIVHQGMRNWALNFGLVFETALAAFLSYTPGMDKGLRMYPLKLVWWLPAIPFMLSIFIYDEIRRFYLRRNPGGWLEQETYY
A further series deals with monarch butterflies. As to conditions: cited from earlier work.
The subject of a further series is Oncopeltus fasciatus. Nature of the series: Laboratory rearing on A. syriaca seeds: sequestration of seed cardenolides. The class given is in vivo. As to conditions: bugs reared on A. syriaca seeds from Ithaca, NY. An outline of the steps:
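Field-collected Oncopeltus (Ithaca, NY) reared on a pooled A. syriaca seed lot for fewer than five generations. Whole adults and seeds, 50 mg ground freeze-dried each, extracted in methanol with 20 µg digitoxin internal standard. Analysed by C18 HPLC-UV (acetonitrile/water gradient, 218 nm), with cardenolides taken as peaks with a 214–222 nm maximum. Quantified by peak area against digitoxin on a dry-mass basis; HRMS for identification.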

These results are taken from paper PMC9231628 (Proceedings of the National Academy of Sciences of the …, 2022).

In the case of `C[C@@H]1O[C@@H](O[C@H]2C[C@@H](O)[C@]3(CO)[C@H]4[C@H](O)C[C@]5(C)[C@@H](C6=CC(=O)OC6)CC[C@]5(O)[C@@H]4CC[C@]3(O)C2)[C@H](O)[C@H](O)[C@H]1O` [Ouabain, ouabain], the “advantage (tolerance) of Oncopeltus enzyme over monarchs” value in the series with Oncopeltus Na+/K+-ATPase came to 2 fold.

The term IC50 denotes the midpoint of a concentration-inhibition curve. Regarding `C[C@@H]1C[C@@]2(NCCS2)[C@]2(O)O[C@@H]3C[C@@]4(C=O)[C@@H](CC[C@@H]5[C@@H]4CC[C@]4(C)[C@@H](C6=CC(=O)OC6)CC[C@]54O)C[C@H]3O[C@@H]2O1` [Voruscharin, voruscharin], the 50% inhibitory concentration (IC50) on monarch Na+/K+-ATPase was 2000 nM. Moreover, the “effect on monarch growth” value in the series with monarch butterflies was “negatively impacts monarch growth”.

For Aspecioside A, the “share of the total cardenolides in bugs” value in the series on Oncopeltus fasciatus was found to be 33%.
